# Results as given in ChEMBL document CHEMBL1770134, “Synthesis and in vitro activity of novel 1,2,4-triazolo[4,3-a]pyrimidine oxazolidinone antibacterial agents” (Bioorg Med Chem Lett, 2011).
# Columns and labels:
# [1] = tested on: Staphylococcus epidermidis; test: Antibacterial activity Staphylococcus epidermidis ATCC 12228; format: functional
# Escherichia coli = test: Antibacterial activity against Escherichia coli ATCC 25922; format: functional
# Enterococcus faecalis [2] = test: Antibacterial activity against Enterococcus faecalis ATCC 29212; format: functional
# Staphylococcus aureus [3] = test: Antibacterial activity against methicillin-resistant Staphylococcus aureus ATCC 43300; format: functional
# Outline: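 MIC determined following CLSI guideline M07-A8 (2009) for dilution susceptibility testing of aerobically growing bacteria.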
# Staphylococcus aureus [4] = test: Antibacterial activity against Staphylococcus aureus ATCC 25923; format: functional
# Enterococcus faecalis [5] = test: Ratio of MIC for Linezolid to compound for Enterococcus faecalis ATCC 29212; format: functional
# Staphylococcus aureus [6] = test: Ratio of MIC for Linezolid to compound for Staphylococcus aureus ATCC 25923; format: functional
# [7] = tested on: Staphylococcus epidermidis; test: Ratio of MIC for Linezolid to compound for Staphylococcus epidermidis ATCC 12228; format: functional
# CYP1A2 = biological target: T1, CYP1A2 (Homo sapiens, UniProt P05177); test: Inhibition of CYP1A2 at 10 uM; format: ADME
# T1 sequence (P05177 whole entry): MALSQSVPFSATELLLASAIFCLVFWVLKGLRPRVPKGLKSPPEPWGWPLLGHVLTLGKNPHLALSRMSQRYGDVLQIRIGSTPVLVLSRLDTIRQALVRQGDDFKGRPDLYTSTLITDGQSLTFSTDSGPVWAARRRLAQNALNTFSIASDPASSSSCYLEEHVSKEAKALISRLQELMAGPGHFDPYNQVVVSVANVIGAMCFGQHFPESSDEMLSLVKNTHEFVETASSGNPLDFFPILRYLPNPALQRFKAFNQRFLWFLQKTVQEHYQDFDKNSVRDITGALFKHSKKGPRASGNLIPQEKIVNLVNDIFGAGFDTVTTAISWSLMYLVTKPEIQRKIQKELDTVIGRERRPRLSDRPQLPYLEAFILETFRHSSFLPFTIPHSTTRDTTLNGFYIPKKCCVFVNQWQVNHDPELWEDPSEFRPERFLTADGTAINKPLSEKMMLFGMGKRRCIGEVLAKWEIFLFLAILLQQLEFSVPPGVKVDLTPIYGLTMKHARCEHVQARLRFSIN
# Outline: (§1)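 Recombinant CYP isoforms each incubated with its own fluorogenic substrate, which is turned into a fluorescent product; fluorescence read on a plate reader. Inhibition taken as concentration-dependent reduction of that fluorescence, with standard inhibitors, buffers and stop reagents from a commercial kit.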
# CYP2C9 = CYP2C9 (Homo sapiens, UniProt P11712); test: Inhibition of CYP2C9 at 10 uM; format: ADME; outline: as §1
# CYP2C19 = CYP2C19 (Homo sapiens, UniProt P33261); test: Inhibition of CYP2C19 at 10 uM; format: ADME; outline: as §1
# CYP2D6 = CYP2D6 (Homo sapiens, UniProt P10635); test: Inhibition of CYP2D6 at 10 uM; format: ADME; outline: as §1
# CYP3A4 = CYP3A4 (Homo sapiens, UniProt P08684); test: Inhibition of CYP3A4 at 10 uM; format: ADME; outline: as §1
# Liver = test: Metabolic stability in human liver microsomes assessed per gram of liver; format: ADME, Microsome
# Chain of CYP3A4 (P08684 whole entry): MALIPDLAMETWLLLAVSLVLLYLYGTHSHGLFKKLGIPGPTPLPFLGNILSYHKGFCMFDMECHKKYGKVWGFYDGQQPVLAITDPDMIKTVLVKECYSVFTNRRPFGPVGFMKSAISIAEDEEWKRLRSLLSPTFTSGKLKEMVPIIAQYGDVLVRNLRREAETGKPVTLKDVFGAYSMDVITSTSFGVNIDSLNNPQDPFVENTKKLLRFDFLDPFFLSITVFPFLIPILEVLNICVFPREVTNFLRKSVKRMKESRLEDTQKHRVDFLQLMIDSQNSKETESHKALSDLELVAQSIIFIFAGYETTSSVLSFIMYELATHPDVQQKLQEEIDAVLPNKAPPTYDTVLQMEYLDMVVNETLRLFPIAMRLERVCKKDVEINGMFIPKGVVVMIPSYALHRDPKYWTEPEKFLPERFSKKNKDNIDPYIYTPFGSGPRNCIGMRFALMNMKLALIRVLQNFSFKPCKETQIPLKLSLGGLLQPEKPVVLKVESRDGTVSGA
# Chain of CYP2D6 (P10635 whole entry): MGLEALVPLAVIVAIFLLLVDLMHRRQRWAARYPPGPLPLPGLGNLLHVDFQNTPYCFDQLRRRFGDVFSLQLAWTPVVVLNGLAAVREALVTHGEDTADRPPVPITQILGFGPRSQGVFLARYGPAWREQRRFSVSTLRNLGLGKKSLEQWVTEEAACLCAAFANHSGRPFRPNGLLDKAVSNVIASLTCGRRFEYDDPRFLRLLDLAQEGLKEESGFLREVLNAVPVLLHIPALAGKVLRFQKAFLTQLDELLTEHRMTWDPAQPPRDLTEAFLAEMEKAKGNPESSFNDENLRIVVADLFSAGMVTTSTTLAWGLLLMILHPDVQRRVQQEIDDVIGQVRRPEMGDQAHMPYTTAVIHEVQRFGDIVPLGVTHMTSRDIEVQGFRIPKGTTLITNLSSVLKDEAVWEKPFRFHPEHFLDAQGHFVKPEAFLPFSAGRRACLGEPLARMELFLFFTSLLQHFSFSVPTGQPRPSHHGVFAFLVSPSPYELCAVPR
# Chain of CYP2C19 (P33261 whole entry): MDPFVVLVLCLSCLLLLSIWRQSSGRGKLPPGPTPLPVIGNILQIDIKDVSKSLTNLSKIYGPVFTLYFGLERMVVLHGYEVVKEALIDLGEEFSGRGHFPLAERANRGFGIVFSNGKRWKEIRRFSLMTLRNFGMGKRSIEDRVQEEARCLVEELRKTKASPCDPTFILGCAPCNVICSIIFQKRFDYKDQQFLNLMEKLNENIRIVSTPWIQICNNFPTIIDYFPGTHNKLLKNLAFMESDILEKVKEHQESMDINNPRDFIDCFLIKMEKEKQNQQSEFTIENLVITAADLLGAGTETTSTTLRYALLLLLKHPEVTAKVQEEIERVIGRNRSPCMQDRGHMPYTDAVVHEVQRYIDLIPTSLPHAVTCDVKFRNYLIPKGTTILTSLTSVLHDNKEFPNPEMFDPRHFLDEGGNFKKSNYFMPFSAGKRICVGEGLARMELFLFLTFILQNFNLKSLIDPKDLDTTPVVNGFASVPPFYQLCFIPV
# Chain of CYP2C9 (P11712 whole entry): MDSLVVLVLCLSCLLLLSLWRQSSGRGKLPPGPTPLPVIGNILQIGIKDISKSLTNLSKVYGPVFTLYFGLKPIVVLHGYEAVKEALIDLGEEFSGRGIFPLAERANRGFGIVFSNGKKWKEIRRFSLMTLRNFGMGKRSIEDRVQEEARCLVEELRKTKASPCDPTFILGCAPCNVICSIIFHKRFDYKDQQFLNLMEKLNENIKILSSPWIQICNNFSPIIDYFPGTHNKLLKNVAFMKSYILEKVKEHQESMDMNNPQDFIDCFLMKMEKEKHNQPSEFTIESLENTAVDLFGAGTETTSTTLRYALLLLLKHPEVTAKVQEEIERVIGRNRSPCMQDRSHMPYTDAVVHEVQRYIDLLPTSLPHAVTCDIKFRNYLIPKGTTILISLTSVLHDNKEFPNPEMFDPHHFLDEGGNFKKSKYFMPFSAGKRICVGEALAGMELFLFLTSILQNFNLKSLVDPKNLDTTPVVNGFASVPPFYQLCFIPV
Structure (SMILES),MIC [1],MIC (Escherichia coli),MIC (Enterococcus faecalis [2]),MIC (Staphylococcus aureus [3]),MIC (Staphylococcus aureus [4]),Ratio (Enterococcus faecalis [5]),Ratio (Staphylococcus aureus [6]),Ratio [7],inhibition at 10 µM (CYP1A2),inhibition at 10 µM (CYP2C9),inhibition at 10 µM (CYP2C19),inhibition at 10 µM (CYP2D6),inhibition at 10 µM (CYP3A4),Stability (Liver)
CC(=O)NC[C@H]1CN(c2ccc(-c3nnc4ncccn34)cc2)C(=O)O1,8 µg/mL,> 16 µg/mL,16 µg/mL,16 µg/mL,16 µg/mL,,,,,,,,,
CCC(=O)NC[C@H]1CN(c2ccc(-c3nnc4ncccn34)cc2)C(=O)O1,16 µg/mL,> 16 µg/mL,16 µg/mL,16 µg/mL,16 µg/mL,,,,,,,,,
CCCC(=O)NC[C@H]1CN(c2ccc(-c3nnc4ncccn34)cc2)C(=O)O1,16 µg/mL,> 16 µg/mL,> 16 µg/mL,16 µg/mL,> 16 µg/mL,,,,,,,,,
CCCCC(=O)NC[C@H]1CN(c2ccc(-c3nnc4ncccn34)cc2)C(=O)O1,16 µg/mL,> 16 µg/mL,> 16 µg/mL,16 µg/mL,> 16 µg/mL,,,,,,,,,
CC(C)CC(=O)NC[C@H]1CN(c2ccc(-c3nnc4ncccn34)cc2)C(=O)O1,16 µg/mL,> 16 µg/mL,> 16 µg/mL,16 µg/mL,> 16 µg/mL,,,,,,,,,
CC(C)C(=O)NC[C@H]1CN(c2ccc(-c3nnc4ncccn34)cc2)C(=O)O1,> 16 µg/mL,> 16 µg/mL,> 16 µg/mL,16 µg/mL,> 16 µg/mL,,,,,,,,,
O=C(CCl)NC[C@H]1CN(c2ccc(-c3nnc4ncccn34)cc2)C(=O)O1,4 µg/mL,> 16 µg/mL,16 µg/mL,4 µg/mL,4 µg/mL,,,,,,,,,
O=C(NC[C@H]1CN(c2ccc(-c3nnc4ncccn34)cc2)C(=O)O1)C(Cl)Cl,4 µg/mL,> 16 µg/mL,8 µg/mL,8 µg/mL,4 µg/mL,,,,,,,,,
O=C(NC[C@H]1CN(c2ccc(-c3nnc4ncccn34)cc2)C(=O)O1)C1CC1,8 µg/mL,> 16 µg/mL,16 µg/mL,8 µg/mL,16 µg/mL,,,,,,,,,
O=C(NC[C@H]1CN(c2ccc(-c3nnc4ncccn34)cc2)C(=O)O1)C1CCC1,16 µg/mL,> 16 µg/mL,> 16 µg/mL,16 µg/mL,> 16 µg/mL,,,,,,,,,
O=C(NC[C@H]1CN(c2ccc(-c3nnc4ncccn34)cc2)C(=O)O1)c1ccccc1,> 16 µg/mL,> 16 µg/mL,> 16 µg/mL,> 16 µg/mL,> 16 µg/mL,,,,,,,,,
CC(=S)NC[C@H]1CN(c2ccc(-c3nnc4ncccn34)cc2)C(=O)O1,0.5 µg/mL,> 16 µg/mL,1 µg/mL,0.5 µg/mL,1 µg/mL,2,2,2,0%,15%,30%,13%,28%,0.3 mL/min/g
CCC(=S)NC[C@H]1CN(c2ccc(-c3nnc4ncccn34)cc2)C(=O)O1,2 µg/mL,> 16 µg/mL,4 µg/mL,2 µg/mL,4 µg/mL,,,,,,,,,
COC(=O)NC[C@H]1CN(c2ccc(-c3nnc4ncccn34)cc2)C(=O)O1,16 µg/mL,> 16 µg/mL,> 16 µg/mL,16 µg/mL,16 µg/mL,,,,,,,,,
CCOC(=O)NC[C@H]1CN(c2ccc(-c3nnc4ncccn34)cc2)C(=O)O1,> 16 µg/mL,> 16 µg/mL,> 16 µg/mL,16 µg/mL,16 µg/mL,,,,,,,,,
O=C(NC[C@H]1CN(c2ccc(-c3nnc4ncccn34)cc2)C(=O)O1)Oc1ccccc1,> 16 µg/mL,> 16 µg/mL,> 16 µg/mL,> 16 µg/mL,> 16 µg/mL,,,,,,,,,
CC(C)NC(=O)NC[C@H]1CN(c2ccc(-c3nnc4ncccn34)cc2)C(=O)O1,> 16 µg/mL,> 16 µg/mL,> 16 µg/mL,> 16 µg/mL,> 16 µg/mL,,,,,,,,,
CC(C)(C)NC(=O)NC[C@H]1CN(c2ccc(-c3nnc4ncccn34)cc2)C(=O)O1,> 16 µg/mL,> 16 µg/mL,> 16 µg/mL,> 16 µg/mL,> 16 µg/mL,,,,,,,,,
CCCCNC(=O)NC[C@H]1CN(c2ccc(-c3nnc4ncccn34)cc2)C(=O)O1,> 16 µg/mL,> 16 µg/mL,> 16 µg/mL,> 16 µg/mL,> 16 µg/mL,,,,,,,,,
CC(C)NC(=S)NC[C@H]1CN(c2ccc(-c3nnc4ncccn34)cc2)C(=O)O1,16 µg/mL,> 16 µg/mL,> 16 µg/mL,16 µg/mL,16 µg/mL,,,,,,,,,
CCCCNC(=S)NC[C@H]1CN(c2ccc(-c3nnc4ncccn34)cc2)C(=O)O1,8 µg/mL,> 16 µg/mL,16 µg/mL,8 µg/mL,16 µg/mL,,,,,,,,,
COCCNC(=S)NC[C@H]1CN(c2ccc(-c3nnc4ncccn34)cc2)C(=O)O1,8 µg/mL,> 16 µg/mL,> 16 µg/mL,16 µg/mL,> 16 µg/mL,,,,,,,,,
CC(=O)NC[C@H]1CN(c2ccc(N3CCOCC3)c(F)c2)C(=O)O1 [LINEZOLID],1 µg/mL,> 16 µg/mL,,,,,,,,,,,,
